Experimental data reported in article PMC5147544 (Science signaling, 2016).
One block for each substance: values may come before it.

Key:
[1] = biological target: mouse hypothalamic membranes (Mus musculus, UniProt P30731); experiment: Displacement of [125I]Tyr-rPEN binding in mouse hypothalamic membranes; conditions: [125I]Tyr-rPEN 3 nM, membranes 30 μg, peptide 0 to 10 μM; Fig. 1C
[2] = biological target: endogenous mouse GPR83 in brain (hypothalamus, hippocampus, PVN) (mouse (endogenous in hypothalamus, hippocampus)) (UniProt P30731); experiment: radioligand binding
[3] = intracerebroventricular administration; cited from earlier work
Neuro2A cells = Neuro2A cells (Mus musculus, UniProt P30731); experiment: Neurite outgrowth assay; assay type: cell-based; conditions: 1 μM peptide, 16 to 20 hours at 37°C, protease inhibitor cocktail; Fig. 3A
Method in brief: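 Neuro2A cells were plated on poly-L-lysine, 20,000 per well, in 10% FBS medium. Next day, in serum-free medium, cells got 1 μM peptide or vehicle with protease inhibitors for 16–20 h at 37°C. Sequential 40× images covered ~300–500 cells, with repeats on different days. Blinded scoring: a cell counted positive if its neurite was longer than twice the cell diameter.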

hGPR83 [4] = biological target: T1, hGPR83 (Homo sapiens, UniProt Q9NYM4); experiment: [35S]GTPγS binding in membranes from CHO hGPR83 cells; assay type: biochemical; conditions: membranes 20 μg; Fig. 4E
Method in brief: (§1)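 Membranes (20 μg) were incubated 1 h at 30°C with peptide (0 to 1 μM final), 2 mM GDP and 0.5 nM [³⁵S]GTPγS. Buffer was 50 mM Hepes, 5 mM MgCl₂, 100 mM NaCl, 1 mM EDTA (pH 7.4) with protease inhibitors. Nonspecific binding was taken with 10 μM cold GTPγS, and basal as GDP without ligand. Samples were filtered on GF/B, washed three times with ice-cold 50 mM tris-Cl and counted by scintillation.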

hGPR83 [5] = biological target: T1, hGPR83; experiment: Displacement of [125I]Tyr-rPEN binding to CHO hGPR83 cell membranes; conditions: Fig. 4D
Method in brief: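 Membranes were prepared from CHO cells expressing untagged hGPR83 by homogenising in ice-cold 20 mM tris-Cl, 250 mM sucrose, 2 mM EGTA, 1 mM MgCl₂ (pH 7.4), then spinning at 27,000g. Membranes (50 μg) were incubated 1 h at 37°C in 50 mM tris-Cl (pH 7.4) plus protease inhibitors with 3 nM [¹²⁵I]Tyr-rPEN and competitor peptide (0 to 10 μM). Samples were filtered on GF/B, washed three times with ice-cold buffer and counted by scintillation.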

[6] = [35S]GTPγS binding in membranes from control CHO cells; assay type: biochemical, Chinese hamster; conditions: membranes 20 μg, CHO alone; Fig. 4E
Method in brief: as §1

T1 sequence (Q9NYM4 17-423): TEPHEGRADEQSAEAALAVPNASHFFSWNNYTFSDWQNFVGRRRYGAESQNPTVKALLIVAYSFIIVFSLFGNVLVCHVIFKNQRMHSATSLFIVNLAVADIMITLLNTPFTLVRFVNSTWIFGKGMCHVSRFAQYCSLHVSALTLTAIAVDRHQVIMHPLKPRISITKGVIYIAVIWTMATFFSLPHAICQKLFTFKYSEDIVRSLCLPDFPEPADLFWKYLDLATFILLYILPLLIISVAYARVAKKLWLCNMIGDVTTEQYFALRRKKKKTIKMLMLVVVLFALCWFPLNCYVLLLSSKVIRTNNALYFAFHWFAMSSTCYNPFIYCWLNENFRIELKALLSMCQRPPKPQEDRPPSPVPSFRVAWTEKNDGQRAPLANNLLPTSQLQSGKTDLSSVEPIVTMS
Chain of Neuro2A cells (P30731 18-423): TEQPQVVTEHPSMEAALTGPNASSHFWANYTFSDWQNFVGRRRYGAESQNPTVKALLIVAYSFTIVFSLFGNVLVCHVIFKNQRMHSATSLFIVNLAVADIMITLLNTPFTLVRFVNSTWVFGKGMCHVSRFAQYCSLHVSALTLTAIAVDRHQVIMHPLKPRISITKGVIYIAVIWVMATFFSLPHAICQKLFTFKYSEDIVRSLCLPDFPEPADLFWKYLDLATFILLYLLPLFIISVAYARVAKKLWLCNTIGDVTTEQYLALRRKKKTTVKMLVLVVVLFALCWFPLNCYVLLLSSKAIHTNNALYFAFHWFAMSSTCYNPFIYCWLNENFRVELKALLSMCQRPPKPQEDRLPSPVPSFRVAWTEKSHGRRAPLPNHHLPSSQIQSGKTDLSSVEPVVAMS
Chain of mouse hypothalamic membranes (P30731 18-423): as above
Chain of endogenous mouse GPR83 in brain (hypothalamus, hippocampus, PVN) (mouse (endogenous in hypothalamus, hippocampus)) (P30731 18-423): as above

Substance: LENPSPQAPA [rlittleLEN]
competition for [125I]Tyr-rPEN binding [1]: did not compete for binding

Substance: PEN: proSAAS-derived peptide PEN, species form not stated at this place (AADHDVGSELPPEGVLGALLRV; PEN; UniProt Q9UHG2 221-242, looked up)
effect on food intake [3]: did not elicit a significant effect

Substance: bigLEN: proSAAS-derived peptide bigLEN, species form not stated at this place (LETPAPQVPARRLLPP; Big LEN; UniProt Q9UHG2 245-260, looked up)
effect on food intake [3]: did not elicit a significant effect

Substance: mbigLEN: mouse bigLEN, proSAAS-derived neuropeptide that activates GPR171 (LENPSPQAPARRLLPP; Big LEN; UniProt Q9QXV0 243-258, looked up)
number of neurites (Neuro2A cells): significantly increased

Substance: rSAAS: rat SAAS, proSAAS-derived peptide (ARPVKEPRSLSAASAPLAETSTPLRL; Big SAAS; UniProt Q9QXU9 34-59, looked up)
number of neurites (Neuro2A cells): significantly increased

Further lines, with some results ahead:

Kd [2]: 8 nM
Substance: N-terminally tyrosinated, radioiodinated rat PEN (peptide)

GTPγS binding (hGPR83 [4]): small increase | displacement of [125I]Tyr-rPEN (hGPR83 [5]; 10 μM NPY, not significant (one-way ANOVA, P = 0.37)): ~ 20% | displacement of [125I]Tyr-rPEN (hGPR83 [5]; NPY at concentrations below 1 μM, [125I]Tyr-rPEN 3 nM, membranes 50 μg): did not displace
Substance: neuropeptide Y [NPY]
GTPγS binding [6]: small increase
